# Measurements reported in ChEMBL document CHEMBL5338721, “Alkyl-substituted N-methylaryl-N'-aryl-4-aminobenzamides: A new series of small molecule inhibitors for Wip1 phosphatase” (Eur J Med Chem, 2022).
# Activity calls are given as the source filed them. The rule behind the calls is not given here.
# Target: T1, Protein phosphatase 1A (Homo sapiens) (UniProt P35813)
# T1 sequence (whole entry): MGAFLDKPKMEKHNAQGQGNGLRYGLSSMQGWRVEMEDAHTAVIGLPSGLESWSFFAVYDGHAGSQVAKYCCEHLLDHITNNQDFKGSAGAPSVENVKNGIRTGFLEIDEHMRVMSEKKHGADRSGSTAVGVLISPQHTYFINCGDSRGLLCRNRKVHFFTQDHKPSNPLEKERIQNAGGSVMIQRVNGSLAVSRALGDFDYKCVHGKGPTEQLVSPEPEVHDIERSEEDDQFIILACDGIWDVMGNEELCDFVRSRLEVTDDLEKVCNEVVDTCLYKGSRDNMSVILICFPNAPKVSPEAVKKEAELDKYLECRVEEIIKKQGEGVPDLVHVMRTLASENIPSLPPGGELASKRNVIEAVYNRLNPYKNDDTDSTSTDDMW
# Test: Inhibition of PPM1A (unknown origin) using human p38alpha phosphopeptide as substrate upto 100 uM incubated for 7 mins by Biomol green assay
# In short: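 Substrate: 100 μM p38α (175–185, 180pT) phosphopeptide, mixed with compound or DMSO, then 8 nM PPM1A added. Buffer: 50 mM Tris·HCl pH 7.5, 0.1 mM EGTA, 1 mM DTT, 1 mM CHAPS, 0.1 mg/mL BSA, 30 mM MgCl₂. Incubation: 7 min at 30 °C. Stopped with Biomol Green, 20 min colour development at room temperature. Released phosphate read at 620 nm against a phosphate standard curve. Compounds tested up to 100 μM.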
row,Structure (SMILES),inhibition
1,O=C(Nc1cccc(OP(=O)(O)O)c1)c1ccc(NC(=O)c2cccc(CNc3cccc(Cl)c3)c2)c(CC2CCCCC2)c1,inactive
2,O=C(Nc1cccc(Cl)c1)c1cccc(C(=O)Nc2ccc(C(=O)Nc3cccc(OP(=O)(O)O)c3)cc2CC2CCCCC2)c1,inactive
3,O=C(Nc1cccc(Cl)c1)c1cccc(CNc2ccc(C(=O)Nc3cccc(OP(=O)(O)O)c3)cc2CC2CCCCC2)c1,inactive

# Target: T2, Protein phosphatase 1D (Homo sapiens) (UniProt O15297)
# T2 sequence (whole entry): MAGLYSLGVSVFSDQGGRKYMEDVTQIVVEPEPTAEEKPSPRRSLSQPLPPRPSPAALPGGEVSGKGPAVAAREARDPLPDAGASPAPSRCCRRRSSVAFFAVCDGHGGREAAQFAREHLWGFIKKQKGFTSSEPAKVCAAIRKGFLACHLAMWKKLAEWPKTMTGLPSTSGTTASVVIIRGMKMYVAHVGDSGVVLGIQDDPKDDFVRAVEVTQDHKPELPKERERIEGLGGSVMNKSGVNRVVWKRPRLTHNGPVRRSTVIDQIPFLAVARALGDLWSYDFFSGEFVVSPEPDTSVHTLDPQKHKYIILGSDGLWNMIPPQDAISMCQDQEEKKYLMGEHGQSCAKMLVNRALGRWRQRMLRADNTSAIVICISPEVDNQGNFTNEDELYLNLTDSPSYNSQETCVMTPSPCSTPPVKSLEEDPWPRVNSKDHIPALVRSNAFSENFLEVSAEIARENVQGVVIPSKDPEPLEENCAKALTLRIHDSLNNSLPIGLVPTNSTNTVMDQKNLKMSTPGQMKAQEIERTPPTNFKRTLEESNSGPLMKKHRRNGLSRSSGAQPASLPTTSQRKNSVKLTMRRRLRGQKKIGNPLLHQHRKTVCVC
# Test: Inhibition of recombinant human Wip1 (1 to 420 residues) using human ATM phosphopeptide (AFEEG-pS-QSTTIGY) as substrate at 100 uM incubated for 7 mins by Bio-mol green assay
# In short: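 Purified recombinant Wip1 (1–420) incubated with compound and 100 μM ATM phosphopeptide for 7 min at 30 °C. Buffer: 50 mM Tris·HCl pH 7.5, EGTA, DTT, CHAPS, 0.1 mg/mL BSA, 30 mM MgCl₂. Phosphate measured by Biomol Green against a standard curve and normalized to no-inhibitor (100%) and no-enzyme (0%). Dose-response used 9–10 points, each in triplicate. IC50 from logistic fit (standard, or variable-slope giving a Hill coefficient).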
row,Structure (SMILES),inhibition
1,Nc1ccccc1CC1CCCCC1,inactive
2,O=C(NCCCO)C1CCCCC1,inactive
3,O=C(CC1CCCCC1)NCCCO,inactive

# Target: T2, Protein phosphatase 1D (Homo sapiens)
# Test: Inhibition of recombinant human Wip1 (1 to 420 residues) using human ATM phosphopeptide (AFEEG-pS-QSTTIGY) as substrate at 100 uM incubated for 7 mins by Bio-mol green assay relative to control
# In short: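 Recombinant Wip1 (1–420) with 100 μM ATM phosphopeptide in 50 mM Tris·HCl pH 7.5 buffer with 30 mM MgCl₂, 7 min at 30 °C. Compound given at a single 100 μM concentration. Released phosphate quantified by Biomol Green with a phosphate standard curve. Percent inhibition taken from activity normalized to no-inhibitor (100%) and no-enzyme (0%) controls.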
row,Structure (SMILES),inhibition
1,O=C(CCCC1CCCCC1)NCCCO,1%
2,Nc1ccccc1CCC1CCCCC1,3%
3,O=C(O)c1cccc(CNc2ccccc2CCC2CCCCC2)c1,88%
4,O=C(CCCCC1CCCCC1)NCCCO,4%

# Target: T3, Protein phosphatase 1D (Homo sapiens, UniProt O15297)
# T3 sequence (O15297 whole entry): T2 sequence (whole entry)
# Test: Inhibition of recombinant human Wip1 (1 to 420 residues) using human ATM phosphopeptide (AFEEG-pS-QSTTIGY) as substrate incubated for 7 mins by Bio-mol green assay
# In short: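 Released phosphate read by Biomol Green against phosphate standard curve; normalized to no-inhibitor (100%) and no-enzyme (0%). Screen at 100 μM; 9–10-point dose-response in triplicate, logistic fit for IC50 and Hill coefficient.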
row,Structure (SMILES),IC50
1,O=C(Nc1cccc(OP(=O)(O)O)c1)c1ccc(NC(=O)c2cccc(CNc3cccc(Cl)c3)c2)c(CC2CCCCC2)c1,7.2 µM
2,O=C(Nc1ccc(OP(=O)(O)O)cc1)c1ccc(NCc2ccc(F)cc2)c(CC2CCCCC2)c1,29 µM
3,COc1cc(OC)cc(-c2ccc(CNc3ccc(C(=O)Nc4cccc(OP(=O)(O)O)c4)cc3CC3CCCCC3)cc2)c1,18 µM
4,CCCCC(CCCC)CNc1ccc(C(=O)Nc2cccc(OP(=O)(O)O)c2)cc1CC1CCCCC1,512 µM
5,O=C(Nc1cccc(Cl)c1)c1cccc(CNc2ccc(C(=O)Nc3cccc(OP(=O)(O)O)c3)cc2CCC2CCCCC2)c1,32.7 µM
6,O=C(Nc1cccc(Cl)c1)c1cccc(C(=O)Nc2ccc(C(=O)Nc3cccc(OP(=O)(O)O)c3)cc2CC2CCCCC2)c1,7.3 µM
7,O=C(Nc1cccc(OP(=O)(O)O)c1)c1ccc(NCc2ccc3ccccc3c2)c(CC2CCCCC2)c1,274 µM
8,O=C(NCCc1ccc(OP(=O)(O)O)cc1)c1ccc(NC(=O)c2ccc(F)cc2)c(CC2CCCCC2)c1,36 µM
9,O=C(Nc1cccc(Cl)c1)c1ccc(CNc2ccc(C(=O)Nc3cccc(OP(=O)(O)O)c3)cc2CC2CCCCC2)cc1,11.1 µM
10,O=C(Nc1cccc(OP(=O)(O)O)c1)c1ccc(NCc2cccc(F)c2)c(CC2CCCCC2)c1,28.5 µM
11,O=C(Nc1cccc(OP(=O)(O)O)c1)c1ccc(NCc2ccc(F)cc2)cc1,683 µM
12,O=C(Nc1cccc(Cl)c1)c1cccc(CNc2ccc(C(=O)Nc3cccc(O)c3)cc2CCC2CCCCC2)c1,1600 µM
13,Nc1ccc(C(=O)Nc2cccc(OP(=O)(O)O)c2)cc1CC1CCCCC1,330 µM
14,COc1ccc(CNc2ccc(C(=O)Nc3cccc(OP(=O)(O)O)c3)cc2CC2CCCCC2)cc1,37 µM
15,O=C(Nc1cccc(OP(=O)(O)O)c1)c1ccc(NCc2ccc(-c3cccc(F)c3)cc2)c(CC2CCCCC2)c1,30 µM
16,O=C(Nc1cccc(OP(=O)(O)O)c1)c1ccc(NCc2ccc(-c3cccc(Cl)c3)cc2)c(CC2CCCCC2)c1,48 µM
17,O=C(Nc1cccc(OP(=O)(O)O)c1)c1ccc(NCc2ccc(F)cc2)c(CC2CCCCC2)c1,28.1 µM
18,O=C(Nc1cccc(OP(=O)(O)O)c1)c1ccc(NCc2ccc(F)cc2)c(Cc2ccccc2)c1,63 µM
19,O=C(Nc1cccc(OP(=O)(O)O)c1)c1ccc(NCCCc2ccccc2)c(CC2CCCCC2)c1,105 µM
20,O=C(Nc1ccc2c(c1)OCO2)c1cccc(CNc2ccc(C(=O)Nc3cccc(OP(=O)(O)O)c3)cc2CC2CCCCC2)c1,35.2 µM
21,O=C(Nc1cccc(OP(=O)(O)O)c1)c1ccc(NCc2cccnc2)c(CC2CCCCC2)c1,105 µM
22,COc1cccc(CNc2ccc(C(=O)Nc3cccc(OP(=O)(O)O)c3)cc2CC2CCCCC2)c1,139 µM
23,O=C(Nc1cccc(OP(=O)(O)O)c1)c1ccc(NCc2cc3ccccc3o2)c(CC2CCCCC2)c1,21.4 µM
24,COC(=O)c1ccc(NCc2cccc(C(=O)O)c2)c(CC2CCCCC2)c1,54.1 µM
25,O=C(O)c1cccc(CNc2ccccc2CC2CCCCC2)c1,74.8 µM
26,O=C(Nc1cccc(F)c1)c1cccc(CNc2ccc(C(=O)Nc3cccc(OP(=O)(O)O)c3)cc2CC2CCCCC2)c1,20.8 µM
27,O=C(Nc1cccc(OP(=O)(O)O)c1)c1ccc(NCc2ccc(-c3ccc(Cl)cc3)cc2)c(CC2CCCCC2)c1,332 µM
28,COC(=O)c1ccc(NCc2cccc(C(=O)O)c2)c(CCC2CCCCC2)c1,48.4 µM
29,O=C(Nc1cccc(Cl)c1)c1cccc(CNc2ccc(C(=O)Nc3cccc(OP(=O)(O)O)c3)cc2C2CC3CCC2C3)c1 (stereo not given),24.7 µM
30,O=C(Nc1cccc(Cl)c1)c1cccc(CNc2ccc(C(=O)Nc3cccc(OP(=O)(O)O)c3)cc2CC2CCCCC2)c1,3.8 µM
